Results published in ChEMBL document CHEMBL3045677, “Sulfonamide-1,2,4-thiadiazole derivatives as antifungal and antibacterial agents: synthesis, biological evaluation, lipophilicity, and conformational studies” (2010).
In brackets after ≈: the same amount, converted by molar mass.

How the values were obtained:
[1] = tested on: Fulvia fulva; experiment: Antifungal activity against Passalora fulva TK5318 at 28 degC measured after 72 hr by microdilution method; format: functional; conditions: TK5318, 72 h
Procedure, shortened: (§1)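 Fungi were kept on malt agar at 4 °C. Spores were washed off with sterile 0.85% saline containing 0.1% Tween 80 and adjusted to about 1.0×10⁵ per well. Compounds were dissolved in DMSO (1 mg/ml stock) and serially diluted in malt broth with inoculum in 96-well plates, 72 h at 28 °C, for MIC. MFC came from subculture into fresh broth for a further 72 h at 28 °C.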

[2] = tested on: Aspergillus versicolor; experiment: Antifungal activity against Aspergillus versicolor ATCC 11730 at 28 degC measured after 72 hr by microdilution method; format: functional; conditions: ATCC 11730, 72 h; procedure, shortened: as §1
[3] = tested on: Aspergillus flavus; experiment: Antifungal activity against Aspergillus flavus ATCC 9643 at 28 degC measured after 72 hr by microdilution method; format: functional; conditions: ATCC 9643, 72 h; procedure, shortened: as §1
[4] = tested on: Aspergillus niger; experiment: Antifungal activity against Aspergillus niger ATCC 6275 at 28 degC measured after 72 hr by microdilution method; format: functional; conditions: ATCC 6275, 72 h; procedure, shortened: as §1
[5] = tested on: Trichoderma viride; experiment: Antifungal activity against Hypocrea rufa IAM 5061 at 28 degC measured after 72 hr by microdilution method; format: functional; conditions: IAM 5061, 72 h; procedure, shortened: as §1
[6] = tested on: Aspergillus fumigatus; experiment: Antifungal activity against plant isolate Aspergillus fumigatus at 28 degC measured after 72 hr by microdilution method; format: functional; procedure, shortened: as §1
[7] = tested on: Penicillium ochrochloron; experiment: Antifungal activity against Penicillium ochrochloron ATCC 9112 at 28 degC measured after 72 hr by microdilution method; format: functional; conditions: ATCC 9112, 72 h; procedure, shortened: as §1
[8] = tested on: Talaromyces funiculosus; experiment: Antifungal activity against Talaromyces funiculosus ATCC 36839 at 28 degC measured after 72 hr by microdilution method; format: functional; conditions: ATCC 36839, 72 h; procedure, shortened: as §1
[9] = tested on: Listeria monocytogenes; experiment: Antibacterial activity against Listeria monocytogenes NCTC 7973 at […] degC measured after 72 hr by microdilution method; format: functional; conditions: NCTC 7973, 72 h
Procedure, shortened: (§2)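 Bactericidal endpoint: after the 24 h broth microdilution (1.0×10⁴ CFU per well, LB broth, […] °C), wells were serially subcultured into plates of fresh broth and incubated a further 72 h. MBC was the lowest concentration with no visible growth, taken as 99.5% killing of the original inoculum.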

[10] = tested on: Proteus mirabilis; experiment: Antibacterial activity against Proteus mirabilis at […] degC measured after 72 hr by microdilution method; format: functional; procedure, shortened: as §2
[11] = tested on: Salmonella typhimurium; experiment: Antibacterial activity against Salmonella enterica subsp. enterica serovar TyphimuriumATCC 13311 at […] degC measured after 72 hr by microdilution method; format: functional, Salmonella enterica subsp. enterica serovar Typhimurium; conditions: ATCC 13311, 72 h; procedure, shortened: as §2
[12] = tested on: Pseudomonas aeruginosa; experiment: Antibacterial activity against Pseudomonas aeruginosa ATCC 27853 at […] degC measured after 72 hr by microdilution method; format: functional; conditions: ATCC 27853, 72 h; procedure, shortened: as §2
[13] = tested on: Escherichia coli; experiment: Antibacterial activity against Escherichia coli ATCC 35210 at […] degC measured after 72 hr by microdilution method; format: functional; conditions: ATCC 35210, 72 h; procedure, shortened: as §2
[14] = tested on: Staphylococcus aureus; experiment: Antibacterial activity against Staphylococcus aureus ATCC 6538 at […] degC measured after 72 hr by microdilution method; format: functional; conditions: ATCC 6538, 72 h; procedure, shortened: as §2
[15] = tested on: Micrococcus flavus; experiment: Antibacterial activity against Micrococcus flavus ATCC 10240 at […] degC measured after 72 hr by microdilution method; format: functional; conditions: ATCC 10240, 72 h; procedure, shortened: as §2
[16] = tested on: Bacillus cereus; experiment: Antibacterial activity against clinical isolate Bacillus cereus at […] degC measured after 72 hr by microdilution method; format: functional; procedure, shortened: as §2
[17] = tested on: Listeria monocytogenes; experiment: Antibacterial activity against Listeria monocytogenes NCTC 7973 at […] degC measured after 24 hr by microdilution method; format: functional; conditions: NCTC 7973, 24 h
Procedure, shortened: (§3)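 Bacteria suspended in sterile saline at 1.0×10⁵ CFU/ml and added at 1.0×10⁴ CFU per well to LB broth with compound (1 mg/ml) in 96-well plates. Incubated 24 h at […] °C. MIC was the lowest concentration without visible growth under a binocular microscope. OD 655 nm was read against a blank and a positive control.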

[18] = tested on: Salmonella typhimurium; experiment: Antibacterial activity against Salmonella enterica subsp. enterica serovar Typhimurium ATCC 13311 at […] degC measured after 24 hr by microdilution method; format: functional; conditions: ATCC 13311, 24 h; procedure, shortened: as §3
[19] = tested on: Pseudomonas aeruginosa; experiment: Antibacterial activity against Pseudomonas aeruginosa ATCC 27853 at […] degC measured after 24 hr by microdilution method; format: functional; conditions: ATCC 27853, 24 h; procedure, shortened: as §3
[20] = tested on: Proteus mirabilis; experiment: Antibacterial activity against Proteus mirabilis at […] degC measured after 24 hr by microdilution method; format: functional; procedure, shortened: as §3
[21] = tested on: Escherichia coli; experiment: Antibacterial activity against Escherichia coli ATCC 35210 at […] degC measured after 24 hr by microdilution method; format: functional; conditions: ATCC 35210, 24 h; procedure, shortened: as §3
[22] = tested on: Staphylococcus aureus; experiment: Antibacterial activity against Staphylococcus aureus ATCC 6538 at […] degC measured after 24 hr by microdilution method; format: functional; conditions: ATCC 6538, 24 h; procedure, shortened: as §3
[23] = tested on: Bacillus cereus; experiment: Antibacterial activity against clinical isolate Bacillus cereus at […] degC measured after 24 hr by microdilution method; format: functional; procedure, shortened: as §3
[24] = tested on: Micrococcus flavus; experiment: Antibacterial activity against Micrococcus flavus ATCC 10240 at […] degC measured after 24 hr by microdilution method; format: functional; conditions: ATCC 10240, 24 h; procedure, shortened: as §3

`COc1cc(Cc2nnc(Nc3ccc(C(F)(F)F)cc3)s2)c(S(=O)(=O)N(C)C)cc1OC` showed an MFC [1] of 19.9 µM (≈ 10 µg/mL), an MIC [1] of 9.9 µM (≈ 4.98 µg/mL) and an MFC [2] of 39.8 µM (≈ 20 µg/mL). The MIC [2] was 9.9 µM (≈ 4.98 µg/mL), the MFC [3] was 39.8 µM (≈ 20 µg/mL) and the MIC [3] was 19.9 µM (≈ 10 µg/mL). For the same compound, the MFC [4] was 39.8 µM (≈ 20 µg/mL), the MIC [4] was 19.9 µM (≈ 10 µg/mL) and the MFC [5] was 19.9 µM (≈ 10 µg/mL). The MIC [5] was 9.9 µM (≈ 4.98 µg/mL), the MFC [6] was 39.8 µM (≈ 20 µg/mL) and the MIC [6] was 19.9 µM (≈ 10 µg/mL). It also gave an MFC [7] of 39.8 µM (≈ 20 µg/mL), an MIC [7] of 9.9 µM (≈ 4.98 µg/mL) and an MFC [8] of 19.9 µM (≈ 10 µg/mL). For the same compound, the MIC [8] was 9.9 µM (≈ 4.98 µg/mL), the MBC [9] was 79.6 µM (≈ 40 µg/mL) and the MBC [10] was 79.6 µM (≈ 40 µg/mL). For the same compound, the MBC [11] was 19.9 µM (≈ 10 µg/mL), the MBC [12] was 39.8 µM (≈ 20 µg/mL) and the MBC [13] was 79.6 µM (≈ 40 µg/mL). It also gave an MBC [14] of 39.8 µM (≈ 20 µg/mL), an MBC [15] of 19.9 µM (≈ 10 µg/mL) and an MBC [16] of 19.9 µM (≈ 10 µg/mL). It also gave an MIC [17] of 39.8 µM (≈ 20 µg/mL), an MIC [18] of 9.9 µM (≈ 4.98 µg/mL) and an MIC [19] of 19.9 µM (≈ 10 µg/mL). For the same compound, the MIC [20] was 19.9 µM (≈ 10 µg/mL), the MIC [21] was 39.8 µM (≈ 20 µg/mL) and the MIC [22] was 19.9 µM (≈ 10 µg/mL). For the same compound, the MIC [23] was 9.9 µM (≈ 4.98 µg/mL) and the MIC [24] was 9.9 µM (≈ 4.98 µg/mL).

For `COc1cc(Cc2nnc(Nc3ccc(Cl)cc3)s2)c(S(=O)(=O)N2CCCC2)cc1OC`, the MFC [1] was 20.2 µM (≈ 10 µg/mL), the MIC [1] was 10.1 µM (≈ 5 µg/mL) and the MFC [2] was 40.4 µM (≈ 20 µg/mL). It also gave an MIC [2] of 20.2 µM (≈ 10 µg/mL), an MFC [3] of 40.4 µM (≈ 20 µg/mL) and an MIC [3] of 20.2 µM (≈ 10 µg/mL). It also gave an MFC [4] of 40.4 µM (≈ 20 µg/mL), an MIC [4] of 20.2 µM (≈ 10 µg/mL) and an MFC [5] of 20.2 µM (≈ 10 µg/mL). For the same compound, the MIC [5] was 10.1 µM (≈ 5 µg/mL), the MFC [6] was 40.4 µM (≈ 20 µg/mL) and the MIC [6] was 20.2 µM (≈ 10 µg/mL). It also gave an MFC [7] of 40.4 µM (≈ 20 µg/mL), an MIC [7] of 20.2 µM (≈ 10 µg/mL) and an MFC [8] of 20.2 µM (≈ 10 µg/mL). It also gave an MIC [8] of 10.1 µM (≈ 5 µg/mL), an MBC [9] of 40.4 µM (≈ 20 µg/mL) and an MBC [10] of 40.4 µM (≈ 20 µg/mL). The MBC [11] was 20.2 µM (≈ 10 µg/mL), the MBC [12] was 40.4 µM (≈ 20 µg/mL) and the MBC [13] was 40.4 µM (≈ 20 µg/mL). It also gave an MBC [14] of 40.4 µM (≈ 20 µg/mL), an MBC [15] of 40.4 µM (≈ 20 µg/mL) and an MBC [16] of 40.4 µM (≈ 20 µg/mL). It also gave an MIC [17] of 40.4 µM (≈ 20 µg/mL), an MIC [18] of 10.1 µM (≈ 5 µg/mL) and an MIC [19] of 20.2 µM (≈ 10 µg/mL). The MIC [20] was 20.2 µM (≈ 10 µg/mL), the MIC [21] was 15.2 µM (≈ 7.52 µg/mL) and the MIC [22] was 20.2 µM (≈ 10 µg/mL). For the same compound, the MIC [23] was 20.2 µM (≈ 10 µg/mL) and the MIC [24] was 20.2 µM (≈ 10 µg/mL).

`COc1cc(Cc2nnc(Nc3ccc(Cl)cc3)s2)c(S(=O)(=O)N2CCCCC2)cc1OC` was tested, and the MFC [1] was 19.7 µM (≈ 10 µg/mL), the MIC [1] was 9.8 µM (≈ 4.99 µg/mL) and the MFC [2] was 19.7 µM (≈ 10 µg/mL). For the same compound, the MIC [2] was 9.8 µM (≈ 4.99 µg/mL), the MFC [3] was 19.7 µM (≈ 10 µg/mL) and the MIC [3] was 9.8 µM (≈ 4.99 µg/mL). It also gave an MFC [4] of 39.4 µM (≈ 20.1 µg/mL), an MIC [4] of 19.7 µM (≈ 10 µg/mL) and an MFC [5] of 19.7 µM (≈ 10 µg/mL). The MIC [5] was 9.8 µM (≈ 4.99 µg/mL), the MFC [6] was 39.4 µM (≈ 20.1 µg/mL) and the MIC [6] was 19.7 µM (≈ 10 µg/mL). The MFC [7] was 39.4 µM (≈ 20.1 µg/mL), the MIC [7] was 19.7 µM (≈ 10 µg/mL) and the MFC [8] was 39.4 µM (≈ 20.1 µg/mL). For the same compound, the MIC [8] was 19.7 µM (≈ 10 µg/mL), the MBC [9] was 78.8 µM (≈ 40.1 µg/mL) and the MBC [10] was 78.7 µM (≈ 40.1 µg/mL). For the same compound, the MBC [11] was 19.7 µM (≈ 10 µg/mL), the MBC [12] was 19.7 µM (≈ 10 µg/mL) and the MBC [13] was 39.4 µM (≈ 20.1 µg/mL). For the same compound, the MBC [14] was 39.4 µM (≈ 20.1 µg/mL), the MBC [15] was 39.4 µM (≈ 20.1 µg/mL) and the MBC [16] was 19.7 µM (≈ 10 µg/mL). For the same compound, the MIC [17] was 39.4 µM (≈ 20.1 µg/mL), the MIC [18] was 9.8 µM (≈ 4.99 µg/mL) and the MIC [19] was 9.8 µM (≈ 4.99 µg/mL). For the same compound, the MIC [20] was 19.7 µM (≈ 10 µg/mL), the MIC [21] was 19.7 µM (≈ 10 µg/mL) and the MIC [22] was 19.7 µM (≈ 10 µg/mL). It also gave an MIC [23] of 9.8 µM (≈ 4.99 µg/mL) and an MIC [24] of 19.7 µM (≈ 10 µg/mL).
